We go through 18 molecules from ChEMBL document CHEMBL4765483 (J Med Chem, 2021).

The inhibition is the share of the control response that was lost under treatment.

What all share (conditions): Cell membrane
Assay [1] addresses Adenosine receptor A2a (Homo sapiens) (UniProt P29274). The experiment in a line: Displacement of [3H]ZM2421385 from adenosine A2A receptor expressed in human HeLa cell membranes at 1 uM incubated for 30 mins by scintillation counting method.
Assay [2] concerns the target T1, Adenosine receptor A2b (Homo sapiens) (UniProt P29275).
T1 sequence (whole entry): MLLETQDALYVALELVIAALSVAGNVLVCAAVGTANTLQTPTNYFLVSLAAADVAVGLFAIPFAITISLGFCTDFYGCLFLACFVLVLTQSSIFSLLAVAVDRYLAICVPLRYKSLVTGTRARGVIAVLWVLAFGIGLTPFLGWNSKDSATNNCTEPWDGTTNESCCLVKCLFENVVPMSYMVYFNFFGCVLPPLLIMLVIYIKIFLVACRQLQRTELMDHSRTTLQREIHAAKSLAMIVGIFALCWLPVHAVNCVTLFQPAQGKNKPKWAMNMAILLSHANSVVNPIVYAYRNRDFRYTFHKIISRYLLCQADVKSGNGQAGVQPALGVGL
The assay can be described thus: Displacement of [3H]DPCPX from human adenosine A2B receptor expressed in HEK293 cell membranes at 1 uM incubated for 30 mins by scintillation counting method. A general note: In a radioligand displacement assay an active substance lowers the binding of a labelled ligand.

In assay [3] the target is T2, Adenosine receptor A1 (Homo sapiens) (UniProt P30542).
T2 sequence (whole entry): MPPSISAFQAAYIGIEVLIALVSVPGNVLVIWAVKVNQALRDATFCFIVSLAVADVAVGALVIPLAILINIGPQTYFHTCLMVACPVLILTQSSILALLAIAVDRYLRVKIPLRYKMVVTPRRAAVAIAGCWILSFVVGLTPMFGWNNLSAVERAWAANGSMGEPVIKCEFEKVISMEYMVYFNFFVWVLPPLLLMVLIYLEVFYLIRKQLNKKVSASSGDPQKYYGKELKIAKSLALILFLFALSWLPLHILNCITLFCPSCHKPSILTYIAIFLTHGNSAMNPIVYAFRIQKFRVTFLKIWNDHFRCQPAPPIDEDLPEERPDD
The experiment in a line: Displacement of [3H]DPCPX from human adenosine A1 receptor expressed in CHO cell membranes at 1 uM incubated for 60 mins by scintillation counting method.

Assay [4] has as its target T3, Adenosine receptor A3 (Homo sapiens) (UniProt P0DMS8).
T3 sequence (whole entry): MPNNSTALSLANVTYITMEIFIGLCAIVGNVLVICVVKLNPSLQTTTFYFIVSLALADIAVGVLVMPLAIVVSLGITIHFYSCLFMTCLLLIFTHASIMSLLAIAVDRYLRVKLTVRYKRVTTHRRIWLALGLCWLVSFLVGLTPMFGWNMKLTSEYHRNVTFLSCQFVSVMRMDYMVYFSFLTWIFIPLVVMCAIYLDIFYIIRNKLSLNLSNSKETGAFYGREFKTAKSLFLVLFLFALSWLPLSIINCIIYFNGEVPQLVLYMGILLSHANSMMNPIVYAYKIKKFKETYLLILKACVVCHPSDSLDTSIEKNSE
The experiment in a line: Displacement of [3H]NECA from adenosine A3 receptor expressed in human HeLa cell membranes at 1 uM incubated for 180 mins by scintillation counting method. In short, it runs like this: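 hA3AR in HeLa membranes (3 pmol/mg protein) with 10 nM [3H]NECA (KD 8.7 nM); nonspecific binding with 100 μM R-PIA; incubated 180 min at 25 °C, washed, filtered, radioactivity counted.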

Adenosine receptor A2a (Homo sapiens), sequence (P29274 whole entry): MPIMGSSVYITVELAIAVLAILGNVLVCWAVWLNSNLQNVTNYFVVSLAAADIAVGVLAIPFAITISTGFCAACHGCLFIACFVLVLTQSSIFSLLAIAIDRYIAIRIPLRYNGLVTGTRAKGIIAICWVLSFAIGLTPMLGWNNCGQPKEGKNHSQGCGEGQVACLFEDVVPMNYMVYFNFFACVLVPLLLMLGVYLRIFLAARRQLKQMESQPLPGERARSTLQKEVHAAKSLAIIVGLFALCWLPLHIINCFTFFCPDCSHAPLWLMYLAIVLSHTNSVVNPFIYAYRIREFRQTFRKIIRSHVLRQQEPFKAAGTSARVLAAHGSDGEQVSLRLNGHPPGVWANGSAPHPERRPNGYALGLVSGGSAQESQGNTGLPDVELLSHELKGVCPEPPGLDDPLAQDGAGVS

`CCOC(=O)C1=C(C)NC(=O)N[C@H]1c1ccsc1`: the inhibition in assay [1] stood at 21%; in assay [2] it was 19%; in assay [3], 5%; in assay [4] it was 3%.

Turning to `CC1=C(C(=O)OCc2ccccc2)C(c2cccs2)NC(=S)N1` (racemic), the inhibition in assay [1] worked out at 63%; in assay [2] (filed as antagonist) it was 45%; in assay [3], 34%; in assay [4] it was 24%.

As for `CC(=O)C1=C(C)NC(=O)NC1c1ccoc1` (racemic), the inhibition worked out at 1% in assay [1], 15% in assay [2], 6% in assay [3] and 2% in assay [4].

On to `CC1=C(C(=O)OC(C)(C)C)C(c2cccs2)NC(=S)N1` (racemic), for which the inhibition was 7% in assay [1], 26% in assay [2], 22% in assay [3] and 22% in assay [4].

With `CCNC(=O)C1=C(C)NC(=O)NC1c1ccsc1` (racemic), the inhibition was found to be 17% in assay [1], 1% in assay [2], 3% in assay [3] and 1% in assay [4].

`CCCOC(=O)C1=C(C)N(C)C(=O)NC1c1cccs1` (racemic): the inhibition was 1% in assay [1], 1% in assay [2], 9% in assay [3] and 4% in assay [4].

Consider `CC1=C(C(=O)NC(C)C)C(c2ccsc2)NC(=O)N1` (racemic), for which the inhibition in assay [1] came to 1%; in assay [2], 3%; in assay [3] it was 8%; in assay [4] it was 1%.

Consider `CC1=C(C(=O)OCC(C)C)C(c2ccsc2)NC(=S)N1` (racemic), for which the inhibition in assay [1] is 1%; in assay [2], 15%; in assay [3], 8%; in assay [4], 2%.

As for `CCC(CC)OC(=O)C1=C(C)NC(=O)NC1c1ccoc1` (racemic), the inhibition in assay [1] turned out to be 2%; in assay [2], 28%; in assay [3], 17%; in assay [4] it was 5%.

In the case of `CC1=C(C(=O)OCc2ccccc2)C(c2ccoc2)NC(=O)N1C` (racemic), the inhibition in assay [1] was determined as 37%; in assay [2] (filed as antagonist), 49%; in assay [3] it was 51%; in assay [4], 25%.

In the case of `CC(=O)C1=C(C)NC(=O)NC1c1cccs1` (racemic), the inhibition worked out at 2% in assay [1], 2% in assay [2], 11% in assay [3] and 3% in assay [4].

For `CC1=C(C(=O)SC(C)C)C(c2ccco2)NC(=O)N1` (racemic), the inhibition was 2% in assay [1], 22% in assay [2], 5% in assay [3] and 1% in assay [4].

Take `CCNC(=O)C1=C(C)NC(=O)NC1c1ccoc1` (racemic): the inhibition in assay [1] is 2%; in assay [2], 2%; in assay [3], 1%; in assay [4], 1%.

For the molecule `CC1=C(C(=O)NC(C)C)C(c2ccoc2)NC(=O)N1` (racemic), the inhibition in assay [1] was 1%; in assay [2], 3%; in assay [3], 1%; in assay [4], 3%.

For `CC1=C(C(=O)NC(C)C)C(c2ccco2)NC(=O)N1` (racemic), the inhibition in assay [1] was 1%; in assay [2] it was 2%; in assay [3] it was 3%; in assay [4], 4%.

With `COC(=O)C1=C(C)NC(=S)NC1c1cccs1` (racemic), the inhibition in assay [1] came out at 1%; in assay [2], 10%; in assay [3], 1%; in assay [4], 1%.

On to `CCN(CC)C(=O)C1=C(C)NC(=O)NC1c1ccoc1` (racemic), for which the inhibition in assay [1] is 6%; in assay [2] it was 12%; in assay [3], 15%; in assay [4], 37%.

On to `COC(=O)C1=C(C)N(C)C(=O)NC1c1cccs1` (racemic), for which the inhibition is 49% in assay [1], 17% in assay [2], 30% in assay [3] and 15% in assay [4].
